ChEMBL document CHEMBL5620424, “Design, synthesis and evaluation of novel 2-phenyl-3-(1H-pyrazol-4-yl)pyridine positive allosteric modulators for the M4 mAChR” (Eur J Med Chem, 2023)
The source made the active and inactive calls. The rule behind the calls is not given here.

Columns and labels:
[1] = target: T1, Muscarinic acetylcholine receptor M4 (Homo sapiens) (UniProt P08173); experiment: Displacement of 3[H]-NMS from human M4 mAChR expressed in Flp-In-CHO cells assessed as binding constant incubated for 6 hrs by microbeta2 plate reader assay; assay type: cell-based; details: filed as positive allosteric modulator
T1 sequence (whole entry): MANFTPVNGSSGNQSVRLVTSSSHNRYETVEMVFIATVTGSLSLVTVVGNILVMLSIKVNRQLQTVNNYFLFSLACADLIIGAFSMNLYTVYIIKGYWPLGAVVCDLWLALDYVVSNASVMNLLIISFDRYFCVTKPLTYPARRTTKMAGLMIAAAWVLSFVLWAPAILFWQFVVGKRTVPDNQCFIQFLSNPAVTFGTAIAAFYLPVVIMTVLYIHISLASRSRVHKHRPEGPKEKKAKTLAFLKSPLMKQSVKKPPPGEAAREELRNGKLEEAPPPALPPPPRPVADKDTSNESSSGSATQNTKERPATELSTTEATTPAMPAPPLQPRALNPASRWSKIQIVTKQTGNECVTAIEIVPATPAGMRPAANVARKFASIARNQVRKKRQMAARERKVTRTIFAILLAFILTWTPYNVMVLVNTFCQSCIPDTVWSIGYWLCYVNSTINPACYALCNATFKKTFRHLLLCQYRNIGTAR
Procedure, shortened: (§1)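 Intact FlpInCHO-hM4 cells, 20,000/well grown overnight, in HBSS pH 7.4 with [3H]-NMS 0.5 nM, ACh (0.01 μM–10 mM) and modulator (0.1–10 μM), shaken 6 h at room temperature. Washed with ice-cold 0.9% NaCl, then scintillation counting. Nonspecific binding defined with 10 μM atropine. pKB and log α(ACh) from global fit to allosteric ternary complex model, with log α′(NMS) fixed at –3 under strong negative cooperativity. 4–5 experiments in duplicate.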

[2] = target: T1, Muscarinic acetylcholine receptor M4 (Homo sapiens); experiment: Positive allosteric modulation at Rluc-tagged human M4 mAChR expressed in Flp-In-CHO cells co-expressing eYFP-tagged beta-arrestin 2 assessed as ACh-mediated beta-arrestin 2 recruitment co-operativity (log alpha beta) incubated for 5 mins by luminometry; assay type: cell-based; details: filed as positive allosteric modulator
Procedure, shortened: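 FlpInCHO cells co-transfected with human M4-Rluc8 (20 ng/well) and β-arrestin-2-eYFP (80 ng/well) using PEI, assayed after 48 h. Coelenterazine h (5 μM) preincubated 5 min, then ACh plus modulator ranges for 5 min at 37 °C; BRET at 475/535 nm. Fit to simplified operational model with slope 1 and KB fixed from binding. 4–5 experiments in duplicate.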

[3] = Drug concentration in plasma of naive C57BL/6J mouse at 10 mg/kg, ip measured after 20 to 30 mins; assay type: ADME, organism-based; details: in vivo, time 20-30 min
Procedure, shortened: (§2)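 Male C57Bl/6J mice, naïve, 10–12 weeks old, dosed i.p. at 10 mg/kg in 10% DMSO, 1.1% Tween 80, 21.8 mM Tris. Blood by cardiac puncture under anaesthesia at 20 or 90 min (n = 2–3 per time point). Brain concentration corrected for compound in brain vasculature. Mean nM ± SEM reported; Kp = Cbrain/Cplasma, reported as a range.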

[4] = target: T1, Muscarinic acetylcholine receptor M4 (Homo sapiens); experiment: […] human M4 mAChR expressed in Flp-In-CHO cells co-expressing CAMYEL biosensor assessed as change in baseline response at 10 uM incubated for 5 mins by BRET assay relative to control; assay type: cell-based
Procedure, shortened: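 FlpInCHO cells stably expressing human M4 mAChR, transiently transfected with CAMYEL cAMP BRET biosensor (60 ng/well, PEI), assayed 48 h later in HBSS pH 7.4. Full ACh concentration-response curve alone or with modulator at 1 or 10 μM, co-added with coelenterazine h (5 μM), 5 min, 37 °C. Three-parameter logistic fit; ACh curve values subtracted from ACh+modulator values. Δbaseline and ΔEmax given as % of maximal ACh response without modulator. 4 experiments in duplicate, SEM pooled.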

[5] = target: T1, Muscarinic acetylcholine receptor M4 (Homo sapiens); experiment: Positive allosteric modulation at human M4 mAChR expressed in Flp-In-CHO cells co-expressing CAMYEL biosensor assessed as efficacy of ACh-mediated cAMP signalling (log tau B) incubated for 5 mins by BRET assay; assay type: functional, cell-based; details: filed as positive allosteric modulator
Procedure, shortened: (§3)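 CAMYEL-transfected FlpInCHO-hM4 cells (48 h post-transfection) given ACh and modulator concentration ranges in full interaction design, 5 min at 37 °C; BRET read with coelenterazine h. Fit to complete operational model of allosterism and agonism with ACh KA and modulator KB fixed from binding assays. Gives log τB and log αβ. 4–5 experiments in duplicate.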

[6] = Drug concentration in brain of naive C57BL/6J mouse at 10 mg/kg, ip measured after 20 to 30 mins; assay type: ADME, organism-based; details: in vivo, time 20-30 min, read-out: Ct; procedure, shortened: as §2
[7] = target: T2, Muscarinic acetylcholine receptor M5 (Homo sapiens) (UniProt P08912); experiment: Positive allosteric modulation at human M5 mAChR expressed in Flp-In-CHO cells at 10 uM incubated for 5 mins by […]; assay type: cell-based
T2 sequence (whole entry): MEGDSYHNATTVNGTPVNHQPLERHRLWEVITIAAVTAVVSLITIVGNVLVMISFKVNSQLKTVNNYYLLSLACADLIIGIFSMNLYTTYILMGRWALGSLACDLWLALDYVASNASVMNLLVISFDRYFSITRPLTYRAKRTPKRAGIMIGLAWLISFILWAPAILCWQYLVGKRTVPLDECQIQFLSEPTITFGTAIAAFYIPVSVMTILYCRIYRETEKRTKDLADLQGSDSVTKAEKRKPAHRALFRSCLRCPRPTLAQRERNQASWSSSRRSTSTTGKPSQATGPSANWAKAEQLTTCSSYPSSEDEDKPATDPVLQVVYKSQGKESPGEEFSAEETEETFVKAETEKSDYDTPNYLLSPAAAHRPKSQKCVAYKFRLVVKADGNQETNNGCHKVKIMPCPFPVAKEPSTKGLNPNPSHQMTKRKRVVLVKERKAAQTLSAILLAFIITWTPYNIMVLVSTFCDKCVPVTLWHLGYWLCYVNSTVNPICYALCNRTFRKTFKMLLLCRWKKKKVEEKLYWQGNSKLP
Procedure, shortened: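 FlpInCHO cells stably expressing human M1–M5 mAChRs, serum-deprived in HBSS 4 h at 37 °C, then ACh (10 nM–10 μM) with or without modulator at 10 μM for 5 min at 37 °C. Cells lysed and frozen overnight. pERK1/2 measured by AlphaScreen SureFire Ultra, as % of response to 10% FBS.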

[8] = Drug concentration in brain of naive C57BL/6J mouse at 10 mg/kg, ip measured after 90 mins; assay type: ADME, organism-based; details: read-out: Ct; procedure, shortened: as §2
[9] = Ratio of drug concentration in brain to plasma of naive C57BL/6J mouse at 10 mg/kg, ip; assay type: ADME, organism-based; details: read-out: BPR; procedure, shortened: as §2
[10] = target: T1, Muscarinic acetylcholine receptor M4 (Homo sapiens); experiment: Displacement of 3[H]-NMS from human M4 mAChR expressed in Flp-In-CHO cells assessed as binding co-operativity (log alpha) incubated for 6 hrs in presence of ACh by microbeta2 plate reader assay; assay type: cell-based; details: filed as positive allosteric modulator; procedure, shortened: as §1
[11] = target: T1, Muscarinic acetylcholine receptor M4 (Homo sapiens); experiment: Positive allosteric modulation at human M4 mAChR expressed in Flp-In-CHO cells co-expressing CAMYEL biosensor assessed as ACh-mediated cAMP signalling co-operativity (log alpha beta) incubated for 5 mins by BRET assay; assay type: functional, cell-based; details: filed as positive allosteric modulator; procedure, shortened: as §3
[12] = filed as positive allosteric modulator

| pKb [1] | log(activity) [2] | concentration [3] [nM] | Activity [4, 12] [%] | log(activity) [5] | concentration [6] [nM] | Activity [7] | concentration at 1.5 h [8] [nM] | Kp [9] | log(activity) [10] | log(activity) [11] | Activity [4] [%] | Structure (SMILES) |
| --- | --- | --- | --- | --- | --- | --- | --- | --- | --- | --- | --- | --- |
| 6.22 | 1.94 | 2440 | 103 | -0.45 | 481 | inactive | 9 | 0.1 | 2.12 | 2.34 |  | Cc1ccc(-c2cnn(CC3CCCC3)c2)c(-c2ccc3c(c2)C(=O)N(C)C3)n1 |
| 4.75 | 1.18 | 2430 |  | -1.29 | 982 | inactive | 373 | 0.3 | 1.87 | 1.91 | 8.48 | Cc1ccc(-c2cnn(CC3CCCC3)c2)c(-c2ccc(N)c([N+](=O)[O-])c2)n1 |
| 4.53 | 1.55 | 915 | 51.4 | -0.07 | 2140 | inactive | 255 | 1.6 | 2.04 | 2.65 |  | Cc1ccc(-c2cnn(CC3CCCC3)c2)c(-c2ccc(F)c(F)c2)n1 |
